Columns and labels:
[1] = tested on: G-361; assay: Cytotoxicity against human G361 cells under dark condition measured after 72 hrs by MTT assay; assay type: functional, cell-based; conditions: G-361, 72 h
Procedure, shortened: (§1)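 Cells grown in phenol red-free DMEM with 10 % FBS, penicillin/streptomycin, 37 °C, 5 % CO₂. Compound added 24 h after plating and incubated 4 h. Irradiated cells received 414 nm LED light at 20 mW/cm², 10 J/cm², then were incubated 20 h or 68 h more. Dark plates were run in parallel without irradiation. MTT was added for 4 h, formazan dissolved in 10 % SDS, absorbance read at 570 nm. EC50 ± SD.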

[2] = tested on: G-361; assay: Cytotoxicity against human G361 cells pretreated for 4 hrs followed by light irradiation of 10 J/cm2 at 414 nm measured after 68 hrs by MTT assay; assay type: functional, cell-based; conditions: G-361, light or radiation study; procedure, shortened: as §1
[3] = Cytotoxicity against human BJ cells under dark condition measured after 72 hrs by MTT assay; assay type: toxicity, cell-based; procedure, shortened: as §1

`CCN(CC)c1ccc(/C=C/C2=Nc3ccc4ccccc4c3C2(C)C)cc1` showed an EC50 [1] of over 10 µM and an EC50 [2] of over 10 µM.

`CC1(C)C(/C=C/c2ccc(F)c([N+](=O)[O-])c2)=Nc2ccc3ccccc3c21` showed an EC50 [1] of 7.9 µM and an EC50 [2] of 1.8 µM.

With `CC1(C)C(/C=C/c2ccc(Cl)c([N+](=O)[O-])c2)=Nc2ccc3ccccc3c21` the EC50 [1] was 7.2 µM, the EC50 [2] was 0.3 µM and the EC50 at 72 h [3] was over 10 µM.

With `CC1(C)C(/C=C/c2cc([N+](=O)[O-])ccc2Cl)=Nc2ccc3ccccc3c21` the EC50 [1] was over 10 µM and the EC50 [2] was 7.9 µM.

In the case of `CC1(C)C(/C=C/c2cccc(C#N)c2)=Nc2ccc3ccccc3c21`, the EC50 [1] is reported as 3.7 µM and the EC50 [2] is reported as 0.9 µM.

Molecule `CC1(C)C(/C=C/c2cc(C(F)(F)F)cc(C(F)(F)F)c2)=Nc2ccc3ccccc3c21` has an EC50 [1] of over 10 µM, an EC50 [2] of 1.3 µM and an EC50 at 72 h [3] of over 10 µM.

For `COc1ccc(/C=C/C2=Nc3ccc4ccccc4c3C2(C)C)cc1`, the EC50 [1] was 9.5 µM and the EC50 [2] was 5.2 µM.

`CC1(C)C(/C=C/c2ccc(C#N)cc2)=Nc2ccc3ccccc3c21` showed an EC50 [1] of 5.1 µM, an EC50 [2] of 0.5 µM and an EC50 at 72 h [3] of 6.7 µM.

For `CC1(C)C(/C=C/c2ccc(F)cc2)=Nc2ccc3ccccc3c21`, the EC50 [1] was 7.3 µM and the EC50 [2] was 4.1 µM.

`CC1(C)C(/C=C/c2ccc(Br)cc2)=Nc2ccc3ccccc3c21` gave an EC50 [1] of 7.6 µM, an EC50 [2] of 1.3 µM and an EC50 at 72 h [3] of over 10 µM.

For `CC1(C)C(/C=C/c2ccc(F)c(C#N)c2)=Nc2ccc3ccccc3c21`, the EC50 [1] was 6.9 µM and the EC50 [2] was 1.4 µM.

In the case of `Cc1ccc(/C=C/C2=Nc3ccc4ccccc4c3C2(C)C)cc1[N+](=O)[O-]`, the EC50 [1] is reported as 6.6 µM, the EC50 [2] is reported as 0.9 µM and the EC50 at 72 h [3] is reported as 8 µM.

`CC1(C)C(/C=C/c2ccc(C(F)(F)F)cc2)=Nc2ccc3ccccc3c21` showed an EC50 [1] of 4 µM and an EC50 [2] of 0.9 µM.

For `CC1(C)C(/C=C/c2ccccc2[N+](=O)[O-])=Nc2ccc3ccccc3c21`, the EC50 [1] was 7.8 µM, the EC50 [2] was 1.1 µM and the EC50 at 72 h [3] was over 10 µM.

Molecule `CC1(C)C(/C=C/c2cccc(C(F)(F)F)c2)=Nc2ccc3ccccc3c21` has an EC50 [1] of 7.6 µM, an EC50 [2] of 1.3 µM and an EC50 at 72 h [3] of over 10 µM.

`CC1(C)C(/C=C/c2ccc([N+](=O)[O-])cc2)=Nc2ccc3ccccc3c21` showed an EC50 [1] of 5.7 µM, an EC50 [2] of 0.8 µM and an EC50 at 72 h [3] of 6 µM.

For `CC1(C)C(/C=C/c2ccccc2)=Nc2ccc3ccccc3c21`, the EC50 [1] was 6.5 µM and the EC50 [2] was 2.8 µM.

Work on `CC1(C)C(/C=C/c2cccc([N+](=O)[O-])c2)=Nc2ccc3ccccc3c21` yielded an EC50 [1] of 2.9 µM, an EC50 [2] of 0.4 µM and an EC50 at 72 h [3] of 5 µM.

Molecule `CN(C)c1ccc(/C=C/C2=Nc3ccc4ccccc4c3C2(C)C)cc1` has an EC50 [1] of over 10 µM and an EC50 [2] of over 10 µM.

In the case of `CC1(C)C(/C=C/c2ccc(C#N)c(F)c2)=Nc2ccc3ccccc3c21`, the EC50 [1] is reported as 6.2 µM, the EC50 [2] is reported as 0.6 µM and the EC50 at 72 h [3] is reported as 7.2 µM.
